Key:
[1] = Antiproliferative activity against human Hs 578T cells after 3 days by sulforhodamine B assay; assay type: functional; conditions: 72 h
In short: (§1)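 Tested in the NCI 60 cell line panel. GI50 is the concentration giving 50% inhibition of cell growth, and values are the mean of two series of tests.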

786-0 = test: Antiproliferative activity against human 786-0 cells after 3 days by sulforhodamine B assay; assay type: functional; conditions: 786-0, 72 h; in short: as §1
[2] = Antiproliferative activity against human UACC257 cells after 3 days by sulforhodamine B assay; assay type: functional; conditions: UACC-257, 72 h
HCT-15 = test: Antiproliferative activity against human HCT15 cells after 3 days by sulforhodamine B assay; assay type: functional; conditions: HCT-15, 72 h; in short: as §1
NCI-H522 = test: Antiproliferative activity against human NCI-H522 cells after 3 days by sulforhodamine B assay; assay type: functional; conditions: NCI-H522, 72 h; in short: as §1
[3] = target: Serine/threonine-protein kinase TAO2 (Homo sapiens) (UniProt Q9UL54); test: Inhibition of human TAO2 assessed as residual activity at 1 uM relative to control
[4] = target: Serine/threonine-protein kinase PLK2 (Homo sapiens) (UniProt Q9NYY3); test: Inhibition of human Snk assessed as residual activity at 1 uM relative to control
[5] = target: Serine/threonine-protein kinase SIK1 (Homo sapiens) (UniProt P57059); test: Inhibition of human SIK assessed as residual activity at 1 uM relative to control
Serine/threonine-protein kinase SIK1 (Homo sapiens), sequence (P57059 whole entry): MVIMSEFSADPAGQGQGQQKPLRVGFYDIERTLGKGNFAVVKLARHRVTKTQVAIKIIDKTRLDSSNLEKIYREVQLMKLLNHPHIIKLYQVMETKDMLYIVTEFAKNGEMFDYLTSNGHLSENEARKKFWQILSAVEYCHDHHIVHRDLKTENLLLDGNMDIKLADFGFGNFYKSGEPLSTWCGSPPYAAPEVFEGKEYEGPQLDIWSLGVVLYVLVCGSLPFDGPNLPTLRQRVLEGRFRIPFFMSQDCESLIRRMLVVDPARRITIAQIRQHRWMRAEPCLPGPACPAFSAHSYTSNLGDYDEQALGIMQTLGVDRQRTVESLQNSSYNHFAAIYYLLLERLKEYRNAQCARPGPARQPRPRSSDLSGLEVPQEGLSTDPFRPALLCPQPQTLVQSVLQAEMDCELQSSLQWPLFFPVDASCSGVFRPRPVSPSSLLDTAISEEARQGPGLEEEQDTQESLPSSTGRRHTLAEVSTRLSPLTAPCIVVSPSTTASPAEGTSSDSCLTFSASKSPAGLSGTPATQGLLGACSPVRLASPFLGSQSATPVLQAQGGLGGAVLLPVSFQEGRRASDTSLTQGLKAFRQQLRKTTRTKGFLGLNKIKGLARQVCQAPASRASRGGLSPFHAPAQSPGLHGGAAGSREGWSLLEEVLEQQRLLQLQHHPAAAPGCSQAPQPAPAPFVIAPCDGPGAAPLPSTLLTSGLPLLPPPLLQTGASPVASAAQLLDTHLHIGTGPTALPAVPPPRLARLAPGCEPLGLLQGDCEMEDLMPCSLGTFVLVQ

[6] = target: Mitogen-activated protein kinase 13 (Homo sapiens) (UniProt O15264); test: Inhibition of human SAPK4 assessed as residual activity at 1 uM relative to control
Mitogen-activated protein kinase 13 (Homo sapiens), sequence (O15264 whole entry): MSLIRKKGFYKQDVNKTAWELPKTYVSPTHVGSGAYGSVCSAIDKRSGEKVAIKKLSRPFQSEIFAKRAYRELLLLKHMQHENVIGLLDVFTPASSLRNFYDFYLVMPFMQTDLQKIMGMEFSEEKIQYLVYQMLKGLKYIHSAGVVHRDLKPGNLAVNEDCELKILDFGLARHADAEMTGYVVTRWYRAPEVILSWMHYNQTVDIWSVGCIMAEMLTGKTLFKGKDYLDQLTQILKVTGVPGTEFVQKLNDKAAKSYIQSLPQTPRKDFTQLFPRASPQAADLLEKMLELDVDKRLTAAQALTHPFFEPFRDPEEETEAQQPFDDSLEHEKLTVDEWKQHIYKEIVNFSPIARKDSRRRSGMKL

[7] = target: Mitogen-activated protein kinase 12 (Homo sapiens) (UniProt P53778); test: Inhibition of human SAPK3 assessed as residual activity at 1 uM relative to control
Mitogen-activated protein kinase 12 (Homo sapiens), sequence (P53778 whole entry): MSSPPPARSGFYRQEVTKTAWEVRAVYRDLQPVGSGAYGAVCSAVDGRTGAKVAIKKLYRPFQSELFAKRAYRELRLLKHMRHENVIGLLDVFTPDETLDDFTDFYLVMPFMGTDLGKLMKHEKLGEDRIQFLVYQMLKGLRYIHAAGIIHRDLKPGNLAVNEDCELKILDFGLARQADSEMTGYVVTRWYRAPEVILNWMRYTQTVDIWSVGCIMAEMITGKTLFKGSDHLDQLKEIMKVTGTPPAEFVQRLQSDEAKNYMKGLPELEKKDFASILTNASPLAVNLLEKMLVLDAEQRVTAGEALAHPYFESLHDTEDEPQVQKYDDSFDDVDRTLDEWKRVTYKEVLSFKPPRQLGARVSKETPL

[8] = target: RAC-beta serine/threonine-protein kinase (Homo sapiens) (UniProt P31751); test: Inhibition of human PKBbeta assessed as residual activity at 1 uM relative to control
[9] = target: Phosphorylase b kinase gamma catalytic chain, liver/testis isoform (Homo sapiens) (UniProt P15735); test: Inhibition of human PhKgamma2 assessed as residual activity at 1 uM relative to control
[10] = target: Serine/threonine-protein kinase PAK 4 (Homo sapiens) (UniProt O96013); test: Inhibition of human PAK4 assessed as residual activity at 1 uM relative to control
[11] = target: Serine/threonine-protein kinase Nek7 (Homo sapiens) (UniProt Q8TDX7); test: Inhibition of human NEK7 assessed as residual activity at 1 uM relative to control
Serine/threonine-protein kinase Nek7 (Homo sapiens), sequence (Q8TDX7 whole entry, looked up): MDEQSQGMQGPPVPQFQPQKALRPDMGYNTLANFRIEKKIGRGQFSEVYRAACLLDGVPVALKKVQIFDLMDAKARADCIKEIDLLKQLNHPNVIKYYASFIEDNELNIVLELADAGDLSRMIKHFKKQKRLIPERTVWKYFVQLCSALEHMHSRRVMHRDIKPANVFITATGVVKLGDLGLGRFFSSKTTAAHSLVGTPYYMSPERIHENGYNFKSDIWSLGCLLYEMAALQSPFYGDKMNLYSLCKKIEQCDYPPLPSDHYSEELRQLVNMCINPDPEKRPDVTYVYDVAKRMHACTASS

[12] = target: Serine/threonine-protein kinase Nek6 (Homo sapiens) (UniProt Q9HC98); test: Inhibition of human NEK6 assessed as residual activity at 1 uM relative to control
MCF7 = test: Antiproliferative activity against human MCF7 cells after 3 days by SRB assay; assay type: functional, cell-based; conditions: MCF7, 72 h
In short: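 Cells grown at 37 °C, 5% CO2, with 10% heat-inactivated FBS: LXFL529L in RPMI 1640, MCF7 and HT29 in DMEM. Seeded, allowed 24 h growth, then exposed to the drug at various concentrations for 3 days in serum medium. Fixed with TCA for 1 h at 4 °C, stained with 0.4% SRB, eluted in 10 mM Tris pH 10.5, read at 570 nm as % T/C. IC50 taken from dose–response curves of at least three independent experiments.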

[13] = target: Tyrosine-protein kinase Lyn (Homo sapiens) (UniProt P07948); test: Inhibition of human Lyn assessed as residual activity at 1 uM relative to control
Tyrosine-protein kinase Lyn (Homo sapiens), sequence (P07948 2-512 limits assumed): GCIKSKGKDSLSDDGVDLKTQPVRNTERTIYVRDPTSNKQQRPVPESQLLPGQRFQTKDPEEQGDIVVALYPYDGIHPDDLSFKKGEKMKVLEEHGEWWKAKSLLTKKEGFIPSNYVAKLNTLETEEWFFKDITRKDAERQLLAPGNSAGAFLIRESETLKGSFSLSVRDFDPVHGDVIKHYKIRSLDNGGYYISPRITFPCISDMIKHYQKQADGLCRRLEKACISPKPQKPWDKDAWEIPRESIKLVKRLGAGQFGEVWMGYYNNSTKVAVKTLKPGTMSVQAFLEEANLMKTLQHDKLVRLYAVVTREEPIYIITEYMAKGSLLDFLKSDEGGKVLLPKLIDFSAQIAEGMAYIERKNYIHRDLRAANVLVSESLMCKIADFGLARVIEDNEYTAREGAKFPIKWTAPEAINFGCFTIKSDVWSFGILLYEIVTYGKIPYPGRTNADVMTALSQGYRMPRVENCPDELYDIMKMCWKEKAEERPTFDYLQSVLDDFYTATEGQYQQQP

[14] = target: Tyrosine-protein kinase Fer (Homo sapiens) (UniProt P16591); test: Inhibition of human Fer assessed as residual activity at 1 uM relative to control
Tyrosine-protein kinase Fer (Homo sapiens), sequence (P16591 whole entry, looked up): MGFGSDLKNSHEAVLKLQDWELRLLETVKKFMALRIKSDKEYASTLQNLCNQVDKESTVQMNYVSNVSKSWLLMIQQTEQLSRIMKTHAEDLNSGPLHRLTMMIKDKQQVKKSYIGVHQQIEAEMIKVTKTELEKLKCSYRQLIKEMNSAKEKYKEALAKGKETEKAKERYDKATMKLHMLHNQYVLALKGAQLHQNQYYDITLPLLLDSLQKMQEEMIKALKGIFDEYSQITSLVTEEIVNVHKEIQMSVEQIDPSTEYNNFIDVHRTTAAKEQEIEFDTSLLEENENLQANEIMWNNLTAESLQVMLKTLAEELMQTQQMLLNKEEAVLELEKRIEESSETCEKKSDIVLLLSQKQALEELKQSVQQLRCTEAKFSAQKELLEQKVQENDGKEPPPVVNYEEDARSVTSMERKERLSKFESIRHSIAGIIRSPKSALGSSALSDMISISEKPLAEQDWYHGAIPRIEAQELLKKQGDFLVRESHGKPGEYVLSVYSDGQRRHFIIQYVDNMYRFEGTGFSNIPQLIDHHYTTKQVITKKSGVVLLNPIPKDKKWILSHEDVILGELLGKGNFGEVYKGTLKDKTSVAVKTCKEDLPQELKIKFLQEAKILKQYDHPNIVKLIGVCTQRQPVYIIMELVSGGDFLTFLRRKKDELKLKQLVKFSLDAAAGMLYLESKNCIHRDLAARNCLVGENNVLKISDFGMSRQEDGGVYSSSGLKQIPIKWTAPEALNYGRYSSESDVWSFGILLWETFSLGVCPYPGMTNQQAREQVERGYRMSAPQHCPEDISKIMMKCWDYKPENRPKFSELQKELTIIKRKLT

[15] = target: Ephrin type-B receptor 4 (Homo sapiens) (UniProt P54760); test: Inhibition of human EphB4 assessed as residual activity at 1 uM relative to control
[16] = target: Ephrin type-B receptor 3 (Homo sapiens) (UniProt P54753); test: Inhibition of human EphB3 assessed as residual activity at 1 uM relative to control
Ephrin type-B receptor 3 (Homo sapiens), sequence (P54753 whole entry): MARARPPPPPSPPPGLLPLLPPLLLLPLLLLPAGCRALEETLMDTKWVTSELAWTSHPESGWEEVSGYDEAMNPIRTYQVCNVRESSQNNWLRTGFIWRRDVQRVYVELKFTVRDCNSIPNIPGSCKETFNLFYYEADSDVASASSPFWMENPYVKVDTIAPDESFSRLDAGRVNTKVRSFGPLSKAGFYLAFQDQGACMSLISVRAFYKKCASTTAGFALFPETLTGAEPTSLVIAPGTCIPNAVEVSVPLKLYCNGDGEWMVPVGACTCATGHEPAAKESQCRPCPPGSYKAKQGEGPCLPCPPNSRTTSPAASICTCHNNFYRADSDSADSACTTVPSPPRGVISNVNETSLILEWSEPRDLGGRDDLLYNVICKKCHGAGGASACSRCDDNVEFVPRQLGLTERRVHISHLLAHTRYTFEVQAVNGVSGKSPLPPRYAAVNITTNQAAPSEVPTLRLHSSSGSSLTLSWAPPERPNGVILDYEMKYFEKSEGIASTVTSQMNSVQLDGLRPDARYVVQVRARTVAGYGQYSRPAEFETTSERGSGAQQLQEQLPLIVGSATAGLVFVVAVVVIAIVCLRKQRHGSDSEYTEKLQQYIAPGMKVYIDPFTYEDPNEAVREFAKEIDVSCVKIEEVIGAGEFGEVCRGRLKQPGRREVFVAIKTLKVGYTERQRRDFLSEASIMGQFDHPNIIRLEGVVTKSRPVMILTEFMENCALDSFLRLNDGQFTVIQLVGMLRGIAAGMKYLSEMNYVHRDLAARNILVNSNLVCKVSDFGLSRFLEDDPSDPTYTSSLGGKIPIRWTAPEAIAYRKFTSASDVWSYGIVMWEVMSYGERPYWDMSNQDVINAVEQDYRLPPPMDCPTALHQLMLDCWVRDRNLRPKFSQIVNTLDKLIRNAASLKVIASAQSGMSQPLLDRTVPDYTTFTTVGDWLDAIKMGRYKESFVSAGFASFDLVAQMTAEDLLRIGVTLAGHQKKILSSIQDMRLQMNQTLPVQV

[17] = target: Ephrin type-A receptor 4 (Homo sapiens) (UniProt P54764); test: Inhibition of human EphA4 assessed as residual activity at 1 uM relative to control
[18] = target: Eukaryotic elongation factor 2 kinase (Homo sapiens) (UniProt O00418); test: Inhibition of human eEF-2K assessed as residual activity at 1 uM relative to control
[19] = target: Serine/threonine-protein kinase BRSK1 (Homo sapiens) (UniProt Q8TDC3); test: Inhibition of human BrSK1 assessed as residual activity at 1 uM relative to control
Serine/threonine-protein kinase BRSK1 (Homo sapiens), sequence (Q8TDC3 whole entry): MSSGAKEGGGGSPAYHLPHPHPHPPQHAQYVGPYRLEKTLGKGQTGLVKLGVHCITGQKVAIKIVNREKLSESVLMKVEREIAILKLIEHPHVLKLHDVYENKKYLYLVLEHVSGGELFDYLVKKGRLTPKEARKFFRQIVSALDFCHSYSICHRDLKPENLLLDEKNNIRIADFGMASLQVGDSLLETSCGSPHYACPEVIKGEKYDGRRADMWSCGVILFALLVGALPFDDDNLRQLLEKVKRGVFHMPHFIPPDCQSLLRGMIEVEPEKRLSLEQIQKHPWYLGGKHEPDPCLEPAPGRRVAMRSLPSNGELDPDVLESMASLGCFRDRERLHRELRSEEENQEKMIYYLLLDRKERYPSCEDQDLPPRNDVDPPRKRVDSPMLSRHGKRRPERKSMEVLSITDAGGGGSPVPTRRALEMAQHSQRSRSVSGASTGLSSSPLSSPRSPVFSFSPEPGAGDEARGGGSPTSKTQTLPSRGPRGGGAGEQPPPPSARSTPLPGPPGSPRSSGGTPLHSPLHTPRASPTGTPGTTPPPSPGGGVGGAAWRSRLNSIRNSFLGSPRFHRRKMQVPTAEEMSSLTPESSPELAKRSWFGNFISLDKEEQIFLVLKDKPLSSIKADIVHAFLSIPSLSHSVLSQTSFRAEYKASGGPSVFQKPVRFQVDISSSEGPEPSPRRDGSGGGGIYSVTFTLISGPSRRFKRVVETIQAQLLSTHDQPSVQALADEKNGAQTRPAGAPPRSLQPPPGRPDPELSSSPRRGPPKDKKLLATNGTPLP

[20] = target: Vascular endothelial growth factor receptor 2 (Homo sapiens) (UniProt P35968); test: Inhibition of VEGF-R2 (unknown origin) assessed as residual activity at 10 uM relative to control
[21] = target: T1, Muscle, skeletal receptor tyrosine-protein kinase (Homo sapiens) (UniProt O15146); test: Inhibition of MUSK (unknown origin) assessed as residual activity at 10 uM relative to control
T1 sequence (whole entry): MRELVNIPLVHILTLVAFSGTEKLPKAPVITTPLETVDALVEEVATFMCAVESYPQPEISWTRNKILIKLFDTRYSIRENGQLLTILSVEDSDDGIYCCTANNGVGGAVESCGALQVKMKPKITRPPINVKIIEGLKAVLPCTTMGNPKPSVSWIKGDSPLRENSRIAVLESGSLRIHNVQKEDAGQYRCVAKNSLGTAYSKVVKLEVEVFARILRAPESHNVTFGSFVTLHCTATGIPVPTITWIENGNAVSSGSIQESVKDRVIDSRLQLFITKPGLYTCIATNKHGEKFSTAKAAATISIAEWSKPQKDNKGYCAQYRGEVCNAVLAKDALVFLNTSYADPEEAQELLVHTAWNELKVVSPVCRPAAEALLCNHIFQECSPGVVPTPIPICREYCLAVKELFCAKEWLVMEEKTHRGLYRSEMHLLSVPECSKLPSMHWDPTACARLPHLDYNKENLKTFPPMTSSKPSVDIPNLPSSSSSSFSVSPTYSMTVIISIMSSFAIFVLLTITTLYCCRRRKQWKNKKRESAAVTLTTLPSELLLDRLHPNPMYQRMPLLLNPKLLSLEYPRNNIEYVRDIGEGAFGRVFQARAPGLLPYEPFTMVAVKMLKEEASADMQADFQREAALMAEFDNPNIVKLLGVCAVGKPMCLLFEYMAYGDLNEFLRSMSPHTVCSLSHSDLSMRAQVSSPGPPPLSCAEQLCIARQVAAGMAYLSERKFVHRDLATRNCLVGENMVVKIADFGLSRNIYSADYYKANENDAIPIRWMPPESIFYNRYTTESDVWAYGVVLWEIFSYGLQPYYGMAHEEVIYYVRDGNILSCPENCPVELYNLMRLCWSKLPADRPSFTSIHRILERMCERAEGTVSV

[22] = target: Serine/threonine-protein kinase Chk2 (Homo sapiens) (UniProt O96017); test: Inhibition of CHK2 (unknown origin) assessed as residual activity at 10 uM relative to control

GI50 (786-0): 4190 nM | GI50 (HCT-15): 575 nM | GI50 (NCI-H522): 2180 nM | Activity [3]: 88% | Activity [4]: 83% | Activity [5]: 32% | Activity [6]: 115% | Activity [7]: 101% | Activity [8]: 87% | Activity [9]: 104% | Activity [10]: 108% | Activity [11]: 57% | Activity [12]: 61% | IC50 (MCF7): 500 nM | Activity [13]: 123% | Activity [14]: 102% | Activity [15]: 116% | Activity [16]: 123% | Activity [17]: 78% | Activity [18]: 94% | Activity [19]: 69% | Activity [20]: 102% | Activity [21]: 98% | Activity [22]: 84%
Compound: O=C1Nc2ncccc2/C1=C1/Nc2ncccc2C1=O
GI50 [1]: 1670 nM | GI50 [2]: 214 nM
